The record followed here is ChEMBL document CHEMBL1154611 (J Med Chem, 2009).

Molecules are shown by their SMILES. In brackets after ≈: the same amount, converted by molar mass. Activity calls are given as the source filed them. The calls are words filed in the database; no cut-off is given here.

Data set [1] concerns the target Motilin receptor (Oryctolagus cuniculus, UniProt A5A4K8). Kind of data set: Agonist activity at motilin receptor in rabbit smooth muscle assessed as maximal possible tissue contraction. It counts as functional. The gist of the method:
(§1)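 Rabbit smooth muscle contractility assay. EC50 is the concentration giving 50% of the maximal possible contraction. Tachyphylaxis is the % contractile response to an EC90 drug concentration after three cycles of administration and washout.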

The target in data set [2] is Motilin receptor (Oryctolagus cuniculus) (UniProt A5A4K8). Kind of data set: Agonist activity at motilin receptor in rabbit smooth muscle assessed as tachyphylaxis at EC90 concentration after 4th dose. It counts as functional. The gist of the method:
as §1

In data set [3] the test system is Streptococcus pneumoniae. Kind of data set: Antibacterial activity against erythromycin-sensitive Streptococcus pneumoniae ATCC 6301. The format is functional. The gist of the method: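 MIC, the minimal growth inhibitory concentration, was determined in routine screening against the highly erythromycin-sensitive strain Streptococcus pneumoniae ATCC6301.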
The target in data set [4] is T1, hERG (KCNH2) (Homo sapiens, UniProt Q12809). Kind of data set: Inhibition of human ERG expressed in HEK cells at 30 uM. The format is cell-based, HEK293. Conditions: HEK cells expressing human ERG.
The target of data set [5] is T1, hERG (KCNH2). The experiment in a line: Inhibition of human ERG expressed in HEK cells at 300 uM. It counts as cell-based, HEK293. As to conditions: HEK cells expressing human ERG.
Data set [6] relates to Enterococcus faecalis. The experiment in a line: Antimicrobial activity against Enterococcus faecalis. It counts as functional, organism-based. The gist of the method:
(§2)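 MIC was determined across a panel of about 200 clinical isolates from a variety of specimens held in a university clinical microbiology collection, with about 10 isolates per species. The panel covers gut flora and organisms commonly known to develop antibiotic resistance.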

In data set [7] the test system is Enterococcus faecium. Kind of data set: Antimicrobial activity against Enterococcus faecium. It counts as functional, organism-based. The gist of the method: as §2
Data set [8] deals with Micrococcus luteus. Kind of data set: Antimicrobial activity against Micrococcus luteus. The format is functional, organism-based. The gist of the method:
as §2

Data set [9] concerns Staphylococcus aureus. Kind of data set: Antimicrobial activity against Staphylococcus aureus. The format is functional, organism-based. The gist of the method:
as §2

Data set [10] concerns Streptococcus equinus. The experiment in a line: Antimicrobial activity against Streptococcus bovis. It counts as functional, organism-based. The gist of the method:
as §2

Data set [11] relates to Streptococcus pneumoniae. The experiment in a line: Antimicrobial activity against Streptococcus pneumoniae. The format is functional, organism-based. The gist of the method:
as §2

Data set [12] deals with Streptococcus pyogenes. The experiment in a line: Antimicrobial activity against Streptococcus pyogenes. The format is functional, organism-based. The gist of the method: as §2
For data set [13], the system named is Corynebacterium jeikeium. The experiment in a line: Antimicrobial activity against Corynebacterium jeikeium. The format is functional, organism-based. The gist of the method:
as §2

Data set [14] has as its system Corynebacterium sp. The experiment in a line: Antimicrobial activity against Corynebacterium sp. The format is functional, organism-based. The gist of the method: as §2
Data set [15] concerns Lactobacillus sp. Kind of data set: Antimicrobial activity against Lactobacillus sp. The format is functional, organism-based. The gist of the method: as §2
Data set [16] deals with Escherichia coli. The experiment in a line: Antimicrobial activity against Escherichia coli. It counts as functional, organism-based. The gist of the method:
as §2

Data set [17] deals with Klebsiella pneumoniae. Kind of data set: Antimicrobial activity against Klebsiella pneumoniae. It counts as functional, organism-based. The gist of the method:
as §2

Data set [18] relates to Proteus mirabilis. The experiment in a line: Antimicrobial activity against Proteus mirabilis. The format is functional, organism-based. The gist of the method:
as §2

Data set [19] deals with Haemophilus influenzae. Kind of data set: Antimicrobial activity against Haemophilus influenzae. The format is functional, organism-based. The gist of the method: as §2
Data set [20] has as its system Moraxella catarrhalis. Kind of data set: Antimicrobial activity against Moraxella catarrhalis. The format is functional, organism-based. The gist of the method: as §2
The subject of data set [21] is Bacteroides fragilis. The experiment in a line: Antimicrobial activity against Bacteroides fragilis. It counts as functional, organism-based. The gist of the method: as §2
The test system of data set [22] is Clostridioides difficile. Kind of data set: Antimicrobial activity against Clostridium difficile. The format is functional, organism-based. The gist of the method: as §2
The test system of data set [23] is Clostridium perfringens. Kind of data set: Antimicrobial activity against Clostridium perfringens. It counts as functional, organism-based. The gist of the method:
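MIC determined across a panel of about 200 clinical strains that represent gut flora and species known to develop antibiotic resistance. The panel included about 10 Clostridium perfringens isolates, taken from a variety of clinical specimens and held in the University of Rochester Medical Center clinical microbiology collection.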

For data set [24], the system named is Cutibacterium acnes. The experiment in a line: Antimicrobial activity against Propionibacterium acnes. It counts as functional, organism-based.
Data set [25] deals with Staphylococcus. The experiment in a line: Antimicrobial activity against Staphylococcus coagulase. The format is functional, organism-based. The gist of the method: as §2
In data set [26] the target is Voltage-gated inwardly rectifying potassium channel KCNH2 (Homo sapiens, UniProt Q12809). Kind of data set: Inhibition of human ERG expressed in HEK cells. The format is cell-based, HEK293.
A short description of data set [27]: Ratio of IC50 for human ERG to EC50 for rabbit motilin receptor agonism. It counts as functional. The gist of the method: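 The motilin EC50 came from the rabbit smooth muscle contraction assay, and the ratio of the two served as a cardiovascular safety predictor.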

Motilin receptor, sequence (A5A4K8 whole entry): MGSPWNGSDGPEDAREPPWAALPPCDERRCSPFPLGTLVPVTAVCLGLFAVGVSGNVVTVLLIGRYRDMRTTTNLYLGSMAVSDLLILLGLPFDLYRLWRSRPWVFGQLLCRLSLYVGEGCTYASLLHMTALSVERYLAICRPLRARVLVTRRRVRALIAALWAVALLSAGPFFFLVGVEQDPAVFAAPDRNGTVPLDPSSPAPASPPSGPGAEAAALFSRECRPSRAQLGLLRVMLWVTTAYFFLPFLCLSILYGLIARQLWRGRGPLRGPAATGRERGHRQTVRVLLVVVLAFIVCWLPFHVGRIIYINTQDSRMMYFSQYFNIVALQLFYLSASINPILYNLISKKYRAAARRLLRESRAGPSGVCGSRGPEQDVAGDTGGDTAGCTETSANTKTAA
Motilin receptor (Oryctolagus cuniculus), sequence (A5A4K8 as listed by the source): as the sequence (A5A4K8 whole entry) above
T1 sequence (Q12809 whole entry): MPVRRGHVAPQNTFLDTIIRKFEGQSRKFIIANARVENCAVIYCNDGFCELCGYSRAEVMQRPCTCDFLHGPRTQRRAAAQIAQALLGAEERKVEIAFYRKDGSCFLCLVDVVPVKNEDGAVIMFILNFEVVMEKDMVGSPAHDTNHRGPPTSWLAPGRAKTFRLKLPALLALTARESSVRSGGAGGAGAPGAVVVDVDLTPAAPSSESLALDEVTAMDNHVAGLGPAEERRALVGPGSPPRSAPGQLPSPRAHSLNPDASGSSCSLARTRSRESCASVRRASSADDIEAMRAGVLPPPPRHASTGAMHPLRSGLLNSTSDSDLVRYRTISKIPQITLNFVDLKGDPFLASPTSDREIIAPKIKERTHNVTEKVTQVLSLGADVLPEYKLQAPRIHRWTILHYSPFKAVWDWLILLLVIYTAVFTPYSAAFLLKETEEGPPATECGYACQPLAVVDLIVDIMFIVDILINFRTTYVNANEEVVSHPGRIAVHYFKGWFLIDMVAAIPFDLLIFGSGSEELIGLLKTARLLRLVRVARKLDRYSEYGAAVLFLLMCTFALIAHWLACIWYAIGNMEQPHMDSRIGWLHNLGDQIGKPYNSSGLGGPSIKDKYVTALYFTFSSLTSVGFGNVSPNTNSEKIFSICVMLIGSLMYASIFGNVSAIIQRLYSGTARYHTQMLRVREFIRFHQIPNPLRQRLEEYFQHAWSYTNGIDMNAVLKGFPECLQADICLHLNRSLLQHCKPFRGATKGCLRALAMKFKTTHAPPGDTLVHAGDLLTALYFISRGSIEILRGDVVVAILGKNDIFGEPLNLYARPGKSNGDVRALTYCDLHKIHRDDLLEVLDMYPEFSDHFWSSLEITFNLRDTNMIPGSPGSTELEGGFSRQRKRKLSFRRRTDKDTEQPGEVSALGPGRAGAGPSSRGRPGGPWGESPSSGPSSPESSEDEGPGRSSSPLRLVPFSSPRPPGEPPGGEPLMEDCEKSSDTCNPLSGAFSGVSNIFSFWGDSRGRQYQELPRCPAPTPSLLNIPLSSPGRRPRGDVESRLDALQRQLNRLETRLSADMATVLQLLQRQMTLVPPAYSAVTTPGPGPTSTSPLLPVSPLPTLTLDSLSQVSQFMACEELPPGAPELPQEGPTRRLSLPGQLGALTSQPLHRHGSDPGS
Voltage-gated inwardly rectifying potassium channel KCNH2, sequence (Q12809 whole entry): as above

On to `CC[C@H]1OC(=O)[C@H](C)[C@@H](O[C@H]2C[C@@](C)(OC)[C@@H](O)[C@H](C)O2)[C@H](C)[C@@H](O[C@@H]2O[C@H](C)C[C@H](N(C)C(C)C)[C@H]2O)[C@](C)(O)C[C@@H](C)[C@H](OCC(=O)NC2CCOCC2)[C@H](C)[C@@H](O)[C@]1(C)O`, for which, in data set [1], the EC50 (commonly the concentration giving half of the maximal effect) is 120 nM. Also, the Activity in [2] amounted to 88%. Further, the MIC (usually the least concentration at which growth counts as inhibited) in data set [3] was greater than 128 µg/mL. Moreover, at 30 µM the inhibition in data set [4] was 23%. Also, in data set [5], testing at 300 µM gave an inhibition of 67%.
In the case of `CC[C@H]1OC(=O)[C@H](C)[C@@H](O[C@H]2C[C@@](C)(OC)[C@@H](O)[C@H](C)O2)[C@H](C)[C@@H](O[C@@H]2O[C@H](C)C[C@H](N(C)C(C)C)[C@H]2O)[C@](C)(O)C[C@@H](C)[C@H](OCC(=O)NC)[C@H](C)[C@@H](O)[C@]1(C)O`, the EC50 in [1] was 58 nM. Also, the Activity in data set [2] was determined as 89%. This compound also returned an MIC in data set [3] greater than 128 µg/mL. In addition, the result in data set [6], in data set [7], in data set [8], in [9], in [10] and in data set [11] was inactive. Also, the outcome in data set [12], in data set [13], in data set [14], in data set [15], in [16] and in data set [17] was inactive. The outcome in [18], in data set [19], in [20], in data set [21], in data set [22] and in [23] was inactive. The result in [24] and in [25] was inactive.
For the compound `CC[C@H]1OC(=O)[C@H](C)[C@@H](O[C@H]2C[C@@](C)(OC)[C@@H](O)[C@H](C)O2)[C@H](C)[C@@H](O[C@@H]2O[C@H](C)C[C@H](N(C)C(C)C)[C@H]2O)[C@](C)(O)C[C@@H](C)[C@H](O)[C@H](C)[C@@H](O)[C@]1(C)O` [3 9-DIHYDRO-N-DESMETHYL-N-ISOPROPYLERYTHROMYCIN A], in data set [1], the EC50 was 260 nM. In addition, the Activity in data set [2] came out at 85%. For the same compound, the MIC in [3] came to 32 µg/mL (≈ 41.9 µM). In addition, the inhibition (usually the share of the control response that was lost under treatment) at 30 µM in [4] was found to be 80%. Moreover, 300 µM produced 100% inhibition in data set [5]. In addition, in data set [26], the midpoint of inhibition, the IC50, lay at 10000 nM. Moreover, in data set [27], the Ratio IC50/EC50 came out at 38.
On to `CC[C@H]1OC(=O)[C@H](C)[C@@H](O[C@H]2C[C@@](C)(OC)[C@@H](O)[C@H](C)O2)[C@H](C)[C@@H](O[C@@H]2O[C@H](C)C[C@H](N(C)C(C)C)[C@H]2O)[C@](C)(O)C[C@@H](C)[C@H](OCCCC(=O)NC)[C@H](C)[C@@H](O)[C@]1(C)O`, for which the EC50 in data set [1] turned out to be 84 nM. In addition, in data set [2], the Activity worked out at 79%. This compound gave an MIC in data set [3] of 128 µg/mL (≈ 148 µM). This compound yielded an inhibition at 30 µM in [4] of 13%. For the same compound, the inhibition at 300 µM in [5] was determined as 56%.
